Calls of active or inactive are those of the source. The rule behind the calls is not given here.
Assays:
518A2 [1] = test: Induction of apoptosis in human 518A2 cells assessed as ROS production at 50 uM after 24 hrs by NBT reduction assay relative to control; format: functional
HL-60 [2] = test: Induction of apoptosis in human HL60 cells assessed as intact mitochondria at 5 uM after 72 hrs relative to control; format: functional
[3] = Cytotoxicity against human 518A2 cells after 72 hrs by MTT assay; format: functional, cell-based; conditions: 518A2, 72 h
Method in brief: (§1)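 MTT read-out. HL-60 seeded at 5 × 10⁵/mL and adherent lines at 5 × 10⁴/mL, precultured 24 h, then exposed to compounds for 72 h at 37 °C, 5% CO₂. MTT final 0.05% (HL-60, 518A2) or 0.1% (others), 2 h. Formazan dissolved in SDS/DMSO/acetic acid; A570 minus A630. Quadruplicates; viability relative to controls; IC50 from four-parameter Hill fit.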

HL-60 [4] = test: Induction of apoptosis in human HL60 cells assessed as ROS production at 50 uM after 24 hrs by NBT reduction assay relative to control; format: functional
HT-29 = test: Cytotoxicity against human HT-29 cells after 72 hrs by MTT assay; format: functional, cell-based; conditions: HT-29, 72 h; method in brief: as §1
HL-60 [5] = test: Cytotoxicity against human HL60 cells after 72 hrs by MTT assay; format: functional, cell-based; conditions: HL-60, 72 h; method in brief: as §1
518A2 [6] = test: Induction of apoptosis in human 518A2 cells assessed as intact mitochondria at 5 uM after 72 hrs relative to control; format: functional
Gallus gallus [7] = organism: Gallus gallus; test: Antiangiogenic activity in vascular system of fertilized chicken embryo assessed as vessel shrinkage after 24 hrs by CAM assay; format: functional, tissue-based
[8] = Cytotoxicity against human multidrug-resistant MCF7/Topo cells after 72 hrs by MTT assay; format: functional, cell-based; method in brief: as §1
[9] = Cytotoxicity against human vinblastine-resistant KBV1 cells after 72 hrs by MTT assay; format: functional, cell-based; conditions: KB-V1, 72 h; method in brief: as §1
1411HP [10] = test: Antitumor activity against human 1411HP cells xenografted in mouse assessed as intratumoral hemorrhage at 30 mg/kg, ip after 24 hrs; format: functional, organism-based; parameters: dose 30 mg/kg
Method in brief: (§2)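 Mice carried subcutaneous left-flank xenografts from 10 million 1411HP cells in 150 μL PBS. After 4 weeks, two mice with tumors of ~1 cm³ received a single ip dose of 30 mg/kg. Tumors were inspected for swelling and hemorrhage after 24 h. Body weight was recorded twice weekly, and daily during therapy.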

[11] = Cytotoxicity against human H12.1 cells after 96 hrs by SRB assay; format: functional, cell-based
Method in brief: (§3)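 Germ cell tumor lines seeded on day 0 at densities ensuring exponential growth, exposed from day 1 to drug at 0.001–10 μM in medium. Surviving cells relative to untreated controls read on day 5 by sulforhodamine B colorimetric assay (96 h exposure). IC50 from four-parameter Hill fit of concentration-response curves.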

[12] = Cytotoxicity against human cisplatin-resistant 1411HP cells after 96 hrs by SRB assay; format: functional, cell-based; method in brief: as §3
[13] = Inhibition of tubulin polymerization by fluorescence-based assay; conditions: TDE = time-dependent effect
Method in brief: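 Purified tubulin polymerization kit, fluorescence-based; polymerization followed as relative fluorescence units at excitation 360 nm and emission 465 nm. Compounds and reference agents tested at 3 μM. Four to five independent experiments.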

HL-60 [14] = test: Induction of apoptosis in human HL60 cells at 10 uM after 16 hrs by TUNEL assay; format: functional
Gallus gallus [15] = organism: Gallus gallus; test: Antiangiogenic activity in vascular system of fertilized chicken embryo assessed as complete degradation of vascular system after 3 days by CAM assay; format: functional, tissue-based
1411HP [16] = test: Antitumor activity against human 1411HP cells xenografted in mouse assessed as slow regrowth of tumor at 30 mg/kg, ip single dose
1411HP [17] = test: Antitumor activity against human 1411HP cells xenografted in mouse assessed as swelling of tumor at 30 mg/kg, ip after 24 hrs; format: functional, organism-based; parameters: dose 30 mg/kg; method in brief: as §2
Mus musculus [18] = test: Toxicity in human 1411HP cells xenografted mouse at 30 mg/kg, ip; format: organism-based; parameters: dose 30 mg/kg, route intraperitoneal; conditions: in vivo; method in brief: as §2
Mus musculus [19] = test: Toxicity in human 1411HP cells xenografted mouse at 20 mg/kg, ip qd for 2 days; format: organism-based; parameters: dose 20 mg/kg, route intraperitoneal
Method in brief: (§4)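 Subcutaneous flank xenografts were grown from 10 million 1411HP cells in 150 μL PBS. Two mice with tumors of ~2.5 cm³ were dosed ip at 20 mg/kg on 2 consecutive days. Tumor volume was measured by caliper as a² × b × 0.5. Body weight was recorded twice weekly, and daily during therapy.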

Mus musculus [20] = test: Toxicity in human 1411HP cells xenografted mouse at 20 mg/kg, ip administered on day 16/17 and 35/36; format: organism-based; parameters: dose 20 mg/kg, route intraperitoneal; conditions: in vivo
1411HP [21] = test: Antitumor activity against human 1411HP cells xenografted in mouse assessed as tumor regression at 20 mg/kg, ip qd for 2 days; format: functional, organism-based; parameters: dose 20 mg/kg; method in brief: as §4
Mus musculus [22] = test: Toxicity in human 1411HP cells xenografted mouse assessed as body weight change at 20 mg/kg, ip administered on day 16/17 and 35/36; format: organism-based; parameters: dose 20 mg/kg, route intraperitoneal; conditions: in vivo
1411HP [23] = test: Antitumor activity against human 1411HP cells xenografted in mouse assessed as tumor regression at 20 mg/kg, ip administered on day 16/17 and 35/36; format: functional, organism-based; parameters: dose 20 mg/kg
1411HP [24] = test: Antitumor activity against human 1411HP cells xenografted in mouse assessed as prolonged periods of stabilization at 20 mg/kg, ip administered on day 16/17 and 35/36; format: functional, organism-based; parameters: dose 20 mg/kg
1411HP [25] = test: Antitumor activity against human 1411HP cells xenografted in mouse assessed as slow regrowth of tumor at 20 mg/kg, ip qd for 2 days; format: functional, organism-based; parameters: dose 20 mg/kg; method in brief: as §4

Row | Structure (SMILES) | Activity (518A2 [1]) | Activity (HL-60 [2]) | IC50 [3] | Activity (HL-60 [4]) | IC50 (HT-29) | IC50 (HL-60 [5]) | Activity (518A2 [6]) | IC50 [8] | IC50 [9] | other results
1 | COc1cc(-c2ncn(C)c2-c2ccc(N(C)C)cc2)cc(Cl)c1OC.Cl | 6% | 61% | 2300 nM | 2.4% | 0.2 nM | 0.02 nM | 80% | – | – | –
2 | COc1ccc(-c2c(-c3cc(Br)c(OC)c(OC)c3)ncn2C)cc1N.Cl.Cl | 3.8% | 66% | 6.4 nM | 1.5% | 0.02 nM | 0.1 nM | 80% | 340 nM | 200 nM | Activity (Gallus gallus [7]): inactive; Activity (1411HP [10]): Active; IC50 [11]: 22 nM; IC50 [12]: 54 nM; inhibition [13]: tde; Activity (HL-60 [14]): 60%; Activity (Gallus gallus [15]): inactive; Activity (1411HP [16]): Active; Activity (1411HP [17]): Active
3 | COc1ccc(-c2c(-c3cc(N)c(OC)c(OC)c3)ncn2C)cc1O.Cl | 1.8% | 76% | 2800 nM | 1.1% | > 100000 nM | 4600 nM | 94% | – | – | –
4 | COc1ccc(-c2c(-c3cc(OC)c(OC)c(OC)c3)ncn2C)cc1N | 1.5% | 74% | > 100000 nM | 2.2% | 64 nM | > 100000 nM | 87% | > 10000 nM | 300 nM | –
5 | COc1cc(-c2ncn(C)c2-c2ccc3c(Cl)cn(C)c3c2)cc(N)c1OC.Cl | 6.4% | 60% | 3100 nM | 1.6% | 14 nM | 0.04 nM | 77% | 3.8 nM | 160 nM | –
6 | COc1cc(-c2ncn(C)c2-c2ccc(N(C)C)cc2)cc(Br)c1OC.Cl | 6.7% | 63% | 860 nM | 1.6% | 4.3 nM | 0.2 nM | 82% | – | – | –
7 | COc1ccc(-c2c(-c3cc(Cl)c(OC)c(OC)c3)ncn2C)cc1N.Cl.Cl | 4.4% | 65% | 62 nM | 1.8% | 0.06 nM | 0.2 nM | 80% | 320 nM | 400 nM | Activity (Gallus gallus [7]): Active; Activity (Mus musculus [18]): Non-toxic; Activity (Mus musculus [19]): Non-toxic; Activity (Mus musculus [20]): Non-toxic; Activity (1411HP [10]): Active; IC50 [11]: 30 nM; IC50 [12]: 60 nM; inhibition [13]: tde; Activity (1411HP [21]): Active; Activity (HL-60 [14]): 60%; Activity (Gallus gallus [15]): Active; Activity (Mus musculus [22]): Non-toxic; Activity (1411HP [23]): Active; Activity (1411HP [24]): Active; Activity (1411HP [25]): Active; Activity (1411HP [17]): Active
8 | COc1ccc(-c2c(-c3cc(Cl)c(OC)c(OC)c3)ncn2C)cc1F.Cl | 4.8% | 55% | 400 nM | 1.6% | 530 nM | > 10000 nM | 84% | – | – | –
9 | COc1cc(-c2ncoc2-c2ccc(N(C)C)cc2)cc(N)c1OC.Cl | 3.3% | 62% | 110 nM | 1.4% | > 15000 nM | 0.9 nM | 82% | – | – | –
10 | COc1ccc(-c2c(-c3cc(N)c(OC)c(OC)c3)ncn2C)cc1F.Cl | 1.4% | 90% | > 10000 nM | 1.2% | > 50000 nM | > 10000 nM | 98% | – | – | –
11 | COc1ccc(-c2c(-c3cc(Br)c(OC)c(OC)c3)ncn2C)cc1F.Cl | 3.9% | 60% | 66 nM | 1.4% | 510 nM | 9700 nM | 89% | – | – | –
12 | COc1ccc(/C=C\c2cc(OC)c(OC)c(OC)c2)cc1O [COMBRETASTATIN A4] | – | – | 18 nM | – | 3600 nM | 0.1 nM | – | 500 nM | 0.4 nM | –
13 | COc1ccc(-c2ocnc2-c2cc(N)c(OC)c(OC)c2)cc1N.Cl | 3.5% | 62% | 2 nM | 1.5% | 57 nM | 3.8 nM | 85% | 1.23 nM | 0.01 nM | Activity (Gallus gallus [7]): inactive; Activity (HL-60 [14]): 60%; Activity (Gallus gallus [15]): inactive
